Results reported in ChEMBL document CHEMBL4028857, “Anchimerically Activated ProTides as Inhibitors of Cap-Dependent Translation and Inducers of Chemosensitization in Mantle Cell Lymphoma” (J Med Chem, 2017).
Calls of active or inactive are those of the source. No cut-off for these calls is given here.

Tests used:
[1] = AUC (0 to 8 hrs) in Sprague-Dawley rat plasma at 2.5 mg/kg, iv by LC-MS/MS analysis; assay type: ADME, organism-based; parameters: time < 8 hr, dose 2.5 mg/kg, route intravenous
Procedure, shortened: (§1)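 Female Sprague-Dawley rats (250-274 g, n=3, catheterized femoral/jugular veins) dosed once p.o. by gavage (25 mg/kg) then, after a 3-day washout, i.v. (2.5 mg/kg). Formulation: 10 mg/mL in 0.5% aqueous CMC with 5% DMSO. Serial blood draws to 480 min into K2EDTA; plasma protein-precipitated with acetonitrile plus internal standards; LC-MS/MS (positive MRM); non-compartmental PK; %F from dose-normalized AUC per rat.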

[2] = (§2) Prodrug activation in human Mino cells assessed as 9-((2R,3R,4S,5R)-5-(((((2-(1H-Indol-3-yl)ethyl)amino)-(hydroxy)phosphoryl)oxy)methyl)-3,4-dihydroxytetrahydrofuran-2-yl)-2-amino-7-(2-(4-chlorophenoxy)ethyl)-6-oxo-6,9-dihydro-1H-purin-7-ium formation per 5 million cells at 150 uM after 12 hrs by LC-MS/MS analysis; assay type: cell-based
Procedure, shortened: (§3)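 Mantle cell lymphoma cells (five million) grown in RPMI with 10% FBS, penicillin/streptomycin and L-glutamine at 37 °C, 5% CO2, then exposed to 150 µM compound for 12 h at 37 °C. Washed with ice-cold PBS, pellet extracted in MeOH/NH4OAc (60:40) with 80 fmol internal standards, three liquid-N2 freeze–thaw cycles, filtered, dried, redissolved in 20 mM HEPES pH 7.2. Analysed by LC-MS/MS against a standard curve.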

[3] = system: Rattus norvegicus; test: Clearance in Sprague-Dawley rat at 2.5 mg/kg, iv by LC-MS/MS analysis; assay type: ADME, organism-based; conditions: in vivo; procedure, shortened: as §1
[4] = Volume of distribution in Sprague-Dawley rat at 2.5 mg/kg, iv by LC-MS/MS analysis; assay type: ADME, organism-based; conditions: in vivo
Procedure, shortened: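 Female Sprague-Dawley rats (n=3, 250-274 g) with catheters; compound in 0.5% aqueous CMC with 5% DMSO given as a single i.v. injection, 2.5 mg/kg. Blood drawn at 0–480 min into K2EDTA tubes. Plasma precipitated with acetonitrile containing internal standards, then LC-MS/MS in positive MRM mode. Parameters from non-compartmental analysis.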

[5] = system: Mino; test: Antiproliferative activity against human Mino cells at 100 uM preincubated for 48 hrs followed by thymidine addition measure after 16 hrs by Thymidine incorporation assay; assay type: functional, cell-based
Procedure, shortened: (§4)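 MCL lines treated 48 h with compound re-added daily, alone or with co-drug (ibrutinib 25 µM where used), then thymidine added for a further 16 h; proliferation read as thymidine incorporation.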

[6] = system: Z-138; test: as §2, with “Z138” for “Mino”; assay type: cell-based; conditions: z-138, 12 h; procedure, shortened: as §3
[7] = biological target: Eukaryotic translation initiation factor 4E (Homo sapiens) (UniProt P06730); test: Inhibition of eIF4E in human Mino cells assessed as down regulation of c-Myc protein expression at 100 uM after 48 hrs in presence of ibrutinib by Western blot analysis; assay type: cell-based
Sequence of Eukaryotic translation initiation factor 4E (Homo sapiens) (P06730 whole entry): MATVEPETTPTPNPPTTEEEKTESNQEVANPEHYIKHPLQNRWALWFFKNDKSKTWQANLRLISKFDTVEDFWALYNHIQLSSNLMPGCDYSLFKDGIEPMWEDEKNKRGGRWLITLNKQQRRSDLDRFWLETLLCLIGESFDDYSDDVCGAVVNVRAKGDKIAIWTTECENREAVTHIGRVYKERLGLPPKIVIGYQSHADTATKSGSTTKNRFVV
Procedure, shortened: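 MCL lines treated 48 h with compound; protein quantified and Western blotted with eIF4E, eIF4G, actin, c-Myc and Bcl-2 antibodies.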

[8] = biological target: T1, Adenosine 5'-monophosphoramidase HINT1 (Homo sapiens, UniProt P49773); test: Prodrug activation in human GRANTA-519 cells assessed as Hint1 mediated 2-amino-7-(2-(4-chlorophenoxy)ethyl)-9-((2R,3R,4S,5R)-3,4-dihydroxy-5-(phosphonooxymethyl)tetrahydrofuran-2-yl)-6-oxo-6,9-dihydro-1H-purin-7-ium formation per 5 million cells at 150 uM after 12 hrs by LC-MS/MS analysis; assay type: cell-based
T1 sequence (P49773 whole entry): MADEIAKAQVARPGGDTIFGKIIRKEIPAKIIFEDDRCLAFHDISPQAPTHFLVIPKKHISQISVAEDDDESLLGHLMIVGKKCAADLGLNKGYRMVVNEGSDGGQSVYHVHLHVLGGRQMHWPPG
Procedure, shortened: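 Five million MCL cells in RPMI/10% FBS with penicillin, streptomycin and L-glutamine were exposed to compound (150 µM) for 12 h at 37 °C. Cells were washed in cold PBS, extracted in MeOH/NH4OAc (60:40) with 80 fmol internal standards, freeze-thawed three times, then filtered and dried. Residue was taken up in HEPES for LC-MS/MS, quantified against an internal-standard curve.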

[9] = system: Rattus norvegicus; test: AUC (0 to 8 hrs) in Sprague-Dawley rat plasma assessed as 9-((2R,3R,4S,5R)-5-(((((2-(1H-Indol-3-yl)ethyl)amino)-(hydroxy)phosphoryl)oxy)methyl)-3,4-dihydroxytetrahydrofuran-2-yl)-2-amino-7-(2-(4-chlorophenoxy)ethyl)-6-oxo-6,9-dihydro-1H-purin-7-ium at 25 mg/kg, po by LC-MS/MS analysis; assay type: ADME, organism-based; parameters: time < 8 hr, dose 25 mg/kg, route oral; conditions: in vivo; procedure, shortened: as §1
[10] = biological target: Eukaryotic translation initiation factor 4E (Homo sapiens) (UniProt P06730); test: Inhibition of eIF4E in human GRANTA-519 cells assessed as disruption of interaction between protein and mRNA 5'-cap at 10 to 100 uM by m7GTP pull-down assay; assay type: cell-based
Procedure, shortened: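 Eight to ten million treated MCL cells washed in cold PBS, lysed in cap binding buffer, and eIF4E binding captured on m7GTP-Sepharose beads (pull-down).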

[11] = system: Z-138; test: Antiproliferative activity against human Z138 cells at 200 uM preincubated for 48 hrs followed by thymidine addition measure after 16 hrs by Thymidine incorporation assay; assay type: functional; procedure, shortened: as §4
[12] = biological target: Eukaryotic translation initiation factor 4E (Homo sapiens) (UniProt P06730); test: Inhibition of eIF4E in human Mino cells assessed as down regulation of c-Myc mRNA expression at 100 uM by RT-PCR based RNA Immunoprecipitation; assay type: cell-based
Procedure, shortened: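 RNA-immunoprecipitation on Mino cells with a RNA-binding protein immunoprecipitation kit.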

[13] = biological target: T1, Adenosine 5'-monophosphoramidase HINT1; test: (§5) Prodrug activation in human Z138 cells assessed as Hint1 mediated 2-amino-7-(2-(4-chlorophenoxy)ethyl)-9-((2R,3R,4S,5R)-3,4-dihydroxy-5-(phosphonooxymethyl)tetrahydrofuran-2-yl)-6-oxo-6,9-dihydro-1H-purin-7-ium formation per 5 million cells at 150 uM after 12 hrs by LC-MS/MS analysis; assay type: cell-based; procedure, shortened: as §3
[14] = biological target: T1, Adenosine 5'-monophosphoramidase HINT1; test: as §5, with “hint1-mediated” for “Hint1 mediated”, “analysis relative to 9-((2R,3R,4S,5R)-5-(((((2-(1H-Indol-3-yl)ethyl)amino)-(hydroxy)phosphoryl)oxy)methyl)-3,4-dihydroxytetrahydrofuran-2-yl)-2-amino-7-(2-(4-chlorophenoxy)ethyl)-6-oxo-6,9-dihydro-1H-purin-7-ium” for “analysis”; assay type: cell-based; procedure, shortened: as §3
[15] = Cytotoxicity against human Mino cells assessed as reduction in cell survival at 100 uM after 48 hrs in presence of doxorubicin by Annexin V/propidium iodide based flow cytometric analysis
Procedure, shortened: (§6)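 MCL lines treated 48 h with compound re-added daily (alone or with co-drug; ibrutinib 25 µM), then survival assessed by Annexin V/PI flow cytometry.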

[16] = Oral bioavailability in Sprague-Dawley rat at 25 mg/kg by LC-MS/MS analysis; assay type: ADME, organism-based; conditions: in vivo; procedure, shortened: as §1
[17] = Antiproliferative activity against human Mino cells after 48 hrs by Annexin V/propidium iodide based flow cytometric analysis; assay type: functional, cell-based; procedure, shortened: as §6
[18] = system: Plasma; test: Prodrug activation in Sprague-Dawley rat assessed as Hint1 mediated 2-amino-7-(2-(4-chlorophenoxy)ethyl)-9-((2R,3R,4S,5R)-3,4-dihydroxy-5-(phosphonooxymethyl)tetrahydrofuran-2-yl)-6-oxo-6,9-dihydro-1H-purin-7-ium formation in plasma at 2.5 mg/kg, iv or 25 mg/kg, po by LC-MS/MS analysis; assay type: organism-based; conditions: in vivo; procedure, shortened: as §1
[19] = system: Granta-519; test: Antiproliferative activity against human GRANTA-519 cells at 200 uM preincubated for 48 hrs followed by thymidine addition measure after 16 hrs by Thymidine incorporation assay; assay type: functional; procedure, shortened: as §4
[20] = biological target: Eukaryotic translation initiation factor 4E (Homo sapiens) (UniProt P06730); test: Inhibition of eIF4E in human Mino cells assessed as potentiation of dexamethasone induced antiproliferation at 100 uM preincubated for 48 hrs followed by thymidine addition measure after 16 hrs by Thymidine incorporation assay; assay type: cell-based; procedure, shortened: as §4

AUC(0-t) at 8 h [1]: 23.3 ng·h/mL
Drug metabolism [2]: 64.6 pmol
CL [3]: 1800 mL/min/kg
Vd [4]: 205 L/kg
Drug metabolism [6]: 37.3 pmol
inhibition [7]: Active
Drug metabolism [8]: 10.3 pmol
AUC [9]: 2.6 µg·min/mL
inhibition [10]: Active
inhibition [12]: inactive
Drug metabolism [13]: 272 pmol
fold change (FC) [14]: 520
bioavailability [16]: 23%
Drug metabolism [18]: Metabolite_Notdetected
inhibition [20]: Active
Structure (SMILES): CSCCOP(=O)(NCCc1c[nH]c2ccccc12)OC[C@H]1O[C@@H](n2c[n+](CCOc3ccc(Cl)cc3)c3c(=O)[nH]c(N)nc32)[C@H](O)[C@@H]1O (stereo not given in full)
Activity [5]: Active
Activity [11]: 100%
Activity [15]: Non-Toxic
IC50 [17]: > 200 µM
Activity [19]: 100%
